Source: ChEMBL document CHEMBL5661979, “Pharmacological inhibition of BMK1 suppresses tumor growth through promyelocytic leukemia protein” (Cancer Cell, 2010)

Experiments:
[1] = molecular target: Cyclin-dependent kinase 2 (Homo sapiens, UniProt P24941); test: Inhibition of CDK2 K2 site in human HeLa cells lysate at 10 uM pre incubated for 15 mins followed by ADP acyl phosphate probe addition and measured after 10 mins by LC-MS/MS analysis relative to control; format: subcellular; settings: time 25.0 min
In short: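 KiNativ profiling in HeLa lysate (5 mg/mL total protein). Lysate incubated 15 min with inhibitor at 50, 10, 2, 0.8 or 0 μM. ATP or ADP acylphosphate probe then added (5 μM final) and reacted 10 min. Reaction stopped with urea and analysed by targeted MS, using up to four fragment ions per kinase peptide-probe conjugate. % inhibition taken against untreated lysate. Run in duplicate.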

[2] = molecular target: T1, Dual specificity mitogen-activated protein kinase kinase; MEK1/2 (Homo sapiens, UniProt P36507+Q02750); test: Inhibition of MAP2K1/MAP2K2in human HeLa cells lysate at 10 uM pre incubated for 15 mins followed by ADP acyl phosphate probe addition and measured after 10 mins by LC-MS/MS analysis relative to control; format: subcellular; settings: time 25.0 min
[3] = molecular target: 3-phosphoinositide-dependent protein kinase 1 (Homo sapiens, UniProt O15530); test: Inhibition of PDK1 in human HeLa cells lysate pre incubated for 15 mins followed by ADP acyl phosphate probe addition and measured after 10 mins by LC-MS/MS analysis; format: subcellular
[4] = molecular target: Ribosomal protein S6 kinase alpha-1 (Homo sapiens, UniProt Q15418); test: Inhibition of RSK1 domain 2 K1 site in human HeLa cells lysate pre incubated for 15 mins followed by ADP acyl phosphate probe addition and measured after 10 mins by LC-MS/MS analysis; format: subcellular
[5] = molecular target: T1, Dual specificity mitogen-activated protein kinase kinase; MEK1/2; test: Inhibition of MAP2K1/MAP2K2 in human HeLa cells lysate pre incubated for 15 mins followed by ATP acyl phosphate probe addition and measured after 10 mins by LC-MS/MS analysis; format: subcellular
[6] = molecular target: T2, Dual specificity mitogen-activated protein kinase kinase 6 (Homo sapiens) (UniProt P52564); test: Inhibition of MAP2K6 in human HeLa cells lysate at 10 uM pre incubated for 15 mins followed by ADP acyl phosphate probe addition and measured after 10 mins by LC-MS/MS analysis relative to control; format: subcellular; settings: time 25.0 min
T2 sequence (whole entry): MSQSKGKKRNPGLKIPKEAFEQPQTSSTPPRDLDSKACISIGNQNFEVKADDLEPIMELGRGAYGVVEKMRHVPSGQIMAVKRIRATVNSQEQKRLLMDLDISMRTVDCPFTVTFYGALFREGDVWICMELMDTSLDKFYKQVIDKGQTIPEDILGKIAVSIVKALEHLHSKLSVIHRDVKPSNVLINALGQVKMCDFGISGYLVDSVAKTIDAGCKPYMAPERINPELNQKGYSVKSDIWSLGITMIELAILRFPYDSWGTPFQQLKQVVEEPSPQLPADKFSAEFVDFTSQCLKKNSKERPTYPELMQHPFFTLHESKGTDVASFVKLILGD

[7] = molecular target: Ribosomal protein S6 kinase alpha-3 (Homo sapiens, UniProt P51812); test: Inhibition of RSK2 domain 2 K2 site in human HeLa cells lysate pre incubated for 15 mins followed by ADP acyl phosphate probe addition and measured after 10 mins by LC-MS/MS analysis; format: subcellular
[8] = Inhibition of SRC/FYN/YES in human HeLa cells lysate at 50 uM pre incubated for 15 mins followed by ATP acyl phosphate probe addition and measured after 10 mins by LC-MS/MS analysis relative to control; settings: 25 min, condition cancer
[9] = molecular target: Tyrosine-protein kinase CSK (Homo sapiens, UniProt P41240); test: Inhibition of CSK in human HeLa cells lysate at 2 uM pre incubated for 15 mins followed by ADP acyl phosphate probe addition and measured after 10 mins by LC-MS/MS analysis relative to control; format: subcellular; settings: time 25.0 min
[10] = molecular target: Serine/threonine-protein kinase ULK2 (Homo sapiens, UniProt Q8IYT8); test: Inhibition of ULK2 in human HeLa cells lysate pre incubated for 15 mins followed by ADP acyl phosphate probe addition and measured after 10 mins by LC-MS/MS analysis; format: subcellular
[11] = Clearance in Sprague-Dawley rat at 2 mg/kg, po measured up to 8 hrs by LC-MS/MS analysis; format: ADME, organism-based; settings: in vivo
In short: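 Sprague-Dawley rats given one intravenous dose or one oral dose of 2 mg/kg. Plasma drug concentrations were followed over time, with samples taken out to 8 hr after dosing. PK parameters (clearance, volume of distribution, half-life, oral bioavailability, Cmax) were calculated from these concentration–time data.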

[12] = molecular target: T3, Serine/threonine-protein kinase A-Raf (Homo sapiens) (UniProt P10398); test: Inhibition of ARAF in human HeLa cells lysate at 50 uM pre incubated for 15 mins followed by ATP acyl phosphate probe addition and measured after 10 mins by LC-MS/MS analysis relative to control; format: subcellular; settings: time 25.0 min
T3 sequence (whole entry): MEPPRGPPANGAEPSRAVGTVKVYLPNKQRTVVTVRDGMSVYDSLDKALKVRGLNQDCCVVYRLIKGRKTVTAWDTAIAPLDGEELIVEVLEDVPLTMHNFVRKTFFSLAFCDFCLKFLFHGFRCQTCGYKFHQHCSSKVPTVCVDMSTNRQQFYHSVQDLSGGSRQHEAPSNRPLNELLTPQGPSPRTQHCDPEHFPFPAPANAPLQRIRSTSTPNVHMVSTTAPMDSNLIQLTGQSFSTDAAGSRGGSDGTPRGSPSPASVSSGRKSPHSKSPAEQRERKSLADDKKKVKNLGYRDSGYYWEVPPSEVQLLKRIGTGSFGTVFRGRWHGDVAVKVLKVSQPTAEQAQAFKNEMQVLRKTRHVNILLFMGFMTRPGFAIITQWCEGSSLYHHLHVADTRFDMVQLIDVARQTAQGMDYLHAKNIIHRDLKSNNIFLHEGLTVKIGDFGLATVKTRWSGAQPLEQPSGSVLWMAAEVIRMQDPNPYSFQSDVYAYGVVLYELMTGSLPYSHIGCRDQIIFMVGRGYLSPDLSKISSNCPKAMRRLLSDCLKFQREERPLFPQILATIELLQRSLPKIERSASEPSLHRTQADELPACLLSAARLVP
In short: (§1)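 KiNativ-type profiling in HeLa lysate (5 mg/mL total protein). Lysate preincubated 15 min with inhibitor at 50, 10, 2, 0.8 or 0 μM, then ATP or ADP acylphosphate probe added (5 μM final) for 10 min. Reaction stopped with urea and analysed by targeted MS, using up to four fragment ions per kinase peptide-probe conjugate. % inhibition calculated against untreated lysate. Duplicate reactions.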

[13] = Toxicity in C57Bl/6 mouse assessed as effect on albumin level at 50 mg/kg, ip for 14 days (reference value: 3 g/dl); format: organism-based; settings: in vivo, 336 h, time 14 day
[14] = molecular target: Serine/threonine-protein kinase Aurora (Homo sapiens, UniProt Q96GD4+Q9UQB9+O14965); test: Inhibition of AurA/AurB/AurC in human HeLa cells lysate at 50 uM pre incubated for 15 mins followed by ATP acyl phosphate probe addition and measured after 10 mins by LC-MS/MS analysis relative to control; format: subcellular; settings: time 25.0 min; in short: as §1
[15] = Inhibition of NEK6/7 in human HeLa cells lysate at 2 uM pre incubated for 15 mins followed by ADP acyl phosphate probe addition and measured after 10 mins by LC-MS/MS analysis relative to control; settings: 25 min, condition cancer

Serine/threonine-protein kinase ULK2, sequence (Q8IYT8 whole entry): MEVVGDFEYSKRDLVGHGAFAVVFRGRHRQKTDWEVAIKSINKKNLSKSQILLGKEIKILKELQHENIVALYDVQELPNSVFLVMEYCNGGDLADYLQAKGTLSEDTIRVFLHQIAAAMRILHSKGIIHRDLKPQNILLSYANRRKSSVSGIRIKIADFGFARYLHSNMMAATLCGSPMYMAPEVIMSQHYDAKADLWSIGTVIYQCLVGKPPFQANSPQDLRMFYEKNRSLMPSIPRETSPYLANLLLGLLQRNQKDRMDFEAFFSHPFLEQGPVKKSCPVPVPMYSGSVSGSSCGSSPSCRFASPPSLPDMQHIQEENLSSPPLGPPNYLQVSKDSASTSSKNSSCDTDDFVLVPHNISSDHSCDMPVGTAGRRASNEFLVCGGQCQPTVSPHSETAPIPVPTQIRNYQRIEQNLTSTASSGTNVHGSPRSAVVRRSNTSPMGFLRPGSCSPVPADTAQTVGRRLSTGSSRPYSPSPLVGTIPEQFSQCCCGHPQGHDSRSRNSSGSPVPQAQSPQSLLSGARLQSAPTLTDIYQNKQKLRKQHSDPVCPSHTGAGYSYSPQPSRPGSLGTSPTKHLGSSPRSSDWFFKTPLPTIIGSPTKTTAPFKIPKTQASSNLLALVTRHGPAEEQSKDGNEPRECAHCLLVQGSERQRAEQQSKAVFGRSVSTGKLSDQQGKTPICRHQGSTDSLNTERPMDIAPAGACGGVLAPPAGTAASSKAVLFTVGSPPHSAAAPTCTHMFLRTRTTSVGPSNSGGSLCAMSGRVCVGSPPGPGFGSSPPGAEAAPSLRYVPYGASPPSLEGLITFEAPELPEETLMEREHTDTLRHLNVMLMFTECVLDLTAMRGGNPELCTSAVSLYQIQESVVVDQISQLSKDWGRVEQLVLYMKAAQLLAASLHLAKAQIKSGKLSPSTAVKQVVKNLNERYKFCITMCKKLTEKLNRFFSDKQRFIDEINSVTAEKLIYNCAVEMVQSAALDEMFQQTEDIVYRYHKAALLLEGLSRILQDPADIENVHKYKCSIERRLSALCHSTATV
3-phosphoinositide-dependent protein kinase 1, sequence (O15530 whole entry, the tested form may be a part): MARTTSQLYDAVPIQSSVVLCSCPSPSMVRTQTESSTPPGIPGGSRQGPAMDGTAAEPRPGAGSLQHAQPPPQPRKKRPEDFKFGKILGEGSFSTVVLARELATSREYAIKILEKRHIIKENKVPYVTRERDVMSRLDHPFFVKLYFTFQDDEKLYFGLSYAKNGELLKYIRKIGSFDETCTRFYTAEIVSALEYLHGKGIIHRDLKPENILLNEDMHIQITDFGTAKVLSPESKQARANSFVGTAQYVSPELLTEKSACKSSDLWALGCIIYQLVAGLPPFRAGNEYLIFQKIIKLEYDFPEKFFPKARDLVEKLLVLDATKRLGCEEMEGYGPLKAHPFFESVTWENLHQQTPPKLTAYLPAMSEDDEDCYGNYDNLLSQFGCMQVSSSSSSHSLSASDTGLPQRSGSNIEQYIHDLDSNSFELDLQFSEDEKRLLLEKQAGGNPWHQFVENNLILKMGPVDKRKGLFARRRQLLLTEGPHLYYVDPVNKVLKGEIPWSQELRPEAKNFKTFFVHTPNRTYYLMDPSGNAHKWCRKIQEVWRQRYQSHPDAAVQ
T1 sequence (P36507 whole entry, looked up): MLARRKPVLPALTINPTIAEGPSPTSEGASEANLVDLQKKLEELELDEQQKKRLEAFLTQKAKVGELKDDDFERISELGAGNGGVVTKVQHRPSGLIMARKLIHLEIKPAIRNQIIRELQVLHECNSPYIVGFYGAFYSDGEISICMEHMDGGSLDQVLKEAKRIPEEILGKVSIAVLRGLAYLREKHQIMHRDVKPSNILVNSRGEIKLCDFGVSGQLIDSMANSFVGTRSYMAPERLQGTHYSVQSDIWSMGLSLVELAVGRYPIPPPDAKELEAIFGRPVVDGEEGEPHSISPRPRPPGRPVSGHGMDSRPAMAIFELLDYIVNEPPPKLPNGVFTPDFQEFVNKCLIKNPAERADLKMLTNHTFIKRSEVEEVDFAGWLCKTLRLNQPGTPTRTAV
T1 sequence (Q02750 whole entry, looked up): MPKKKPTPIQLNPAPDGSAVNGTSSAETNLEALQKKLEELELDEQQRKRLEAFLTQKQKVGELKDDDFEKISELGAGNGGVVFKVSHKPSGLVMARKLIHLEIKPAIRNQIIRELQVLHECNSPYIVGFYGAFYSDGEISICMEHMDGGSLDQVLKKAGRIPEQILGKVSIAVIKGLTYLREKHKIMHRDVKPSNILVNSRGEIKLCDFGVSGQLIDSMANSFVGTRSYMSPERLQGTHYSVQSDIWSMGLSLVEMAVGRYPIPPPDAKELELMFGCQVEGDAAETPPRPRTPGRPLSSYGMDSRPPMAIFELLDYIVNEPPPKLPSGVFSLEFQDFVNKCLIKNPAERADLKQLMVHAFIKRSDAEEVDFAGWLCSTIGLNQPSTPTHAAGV
Ribosomal protein S6 kinase alpha-1, sequence (Q15418 whole entry, the tested form may be a part): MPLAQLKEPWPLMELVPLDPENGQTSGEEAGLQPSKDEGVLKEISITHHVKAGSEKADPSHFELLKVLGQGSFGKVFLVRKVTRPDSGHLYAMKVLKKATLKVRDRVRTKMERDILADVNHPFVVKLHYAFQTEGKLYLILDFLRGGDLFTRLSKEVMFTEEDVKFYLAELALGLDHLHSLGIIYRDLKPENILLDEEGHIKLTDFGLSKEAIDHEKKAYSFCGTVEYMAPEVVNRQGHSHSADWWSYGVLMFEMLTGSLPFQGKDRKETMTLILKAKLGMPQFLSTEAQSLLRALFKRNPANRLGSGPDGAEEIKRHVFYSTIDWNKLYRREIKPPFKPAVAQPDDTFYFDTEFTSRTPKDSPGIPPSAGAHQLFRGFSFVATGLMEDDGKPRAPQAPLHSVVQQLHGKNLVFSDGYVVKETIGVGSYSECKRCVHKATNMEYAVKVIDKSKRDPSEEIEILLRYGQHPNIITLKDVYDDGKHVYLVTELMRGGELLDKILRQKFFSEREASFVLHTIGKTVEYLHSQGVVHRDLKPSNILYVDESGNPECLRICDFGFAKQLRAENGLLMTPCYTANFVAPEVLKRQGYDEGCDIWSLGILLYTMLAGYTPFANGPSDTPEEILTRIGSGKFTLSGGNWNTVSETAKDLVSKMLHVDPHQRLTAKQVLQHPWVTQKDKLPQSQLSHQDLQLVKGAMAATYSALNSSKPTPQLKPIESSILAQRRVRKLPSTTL
Ribosomal protein S6 kinase alpha-3, sequence (P51812 whole entry, the tested form may be a part): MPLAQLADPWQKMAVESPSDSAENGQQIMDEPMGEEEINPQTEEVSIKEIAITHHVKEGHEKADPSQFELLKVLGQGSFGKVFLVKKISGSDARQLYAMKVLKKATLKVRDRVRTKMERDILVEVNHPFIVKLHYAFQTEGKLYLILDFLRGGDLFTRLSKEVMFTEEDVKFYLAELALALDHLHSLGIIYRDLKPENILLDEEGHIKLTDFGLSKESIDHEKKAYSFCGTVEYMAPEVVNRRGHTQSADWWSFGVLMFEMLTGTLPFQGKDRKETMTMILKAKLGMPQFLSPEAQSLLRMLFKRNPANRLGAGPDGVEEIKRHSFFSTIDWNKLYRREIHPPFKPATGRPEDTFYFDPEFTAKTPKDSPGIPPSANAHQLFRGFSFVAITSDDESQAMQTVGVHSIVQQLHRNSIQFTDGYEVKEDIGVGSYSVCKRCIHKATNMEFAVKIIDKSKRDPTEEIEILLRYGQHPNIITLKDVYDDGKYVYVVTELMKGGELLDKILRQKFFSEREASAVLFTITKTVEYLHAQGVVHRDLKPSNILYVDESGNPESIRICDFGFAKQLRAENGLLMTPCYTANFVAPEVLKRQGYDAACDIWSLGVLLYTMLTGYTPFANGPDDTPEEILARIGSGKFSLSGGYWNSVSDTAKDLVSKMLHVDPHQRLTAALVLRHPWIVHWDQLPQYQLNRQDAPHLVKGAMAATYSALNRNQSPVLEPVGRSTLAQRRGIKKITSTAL
Tyrosine-protein kinase CSK, sequence (P41240 2-450 limits assumed): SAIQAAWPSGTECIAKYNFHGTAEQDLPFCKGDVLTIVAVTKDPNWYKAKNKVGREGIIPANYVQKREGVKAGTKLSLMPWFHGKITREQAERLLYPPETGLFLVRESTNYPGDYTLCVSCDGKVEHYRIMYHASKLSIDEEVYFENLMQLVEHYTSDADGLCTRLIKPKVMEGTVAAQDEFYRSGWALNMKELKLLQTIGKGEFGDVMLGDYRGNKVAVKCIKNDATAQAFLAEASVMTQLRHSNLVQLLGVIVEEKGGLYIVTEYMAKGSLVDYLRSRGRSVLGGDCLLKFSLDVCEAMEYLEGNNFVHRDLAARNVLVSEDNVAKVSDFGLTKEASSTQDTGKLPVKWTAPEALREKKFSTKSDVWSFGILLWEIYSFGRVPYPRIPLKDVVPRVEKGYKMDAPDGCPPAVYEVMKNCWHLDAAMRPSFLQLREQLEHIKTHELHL

Q: With `CCOc1cc(N2CCC(O)CC2)ccc1Nc1ncc2c(n1)N(C)c1ccccc1C(=O)N2C` as the compound, how does the inhibition [1] read?
A: -7.5%

Q: What about the inhibition [2] of the same compound?
A: -2.3%

Q: And the IC50 [3]?
A: > 50 µM

Q: And the IC50 [4]?
A: 29 µM

Q: And the IC50 [5]?
A: > 50 µM

Q: And the inhibition [6]?
A: 5.6%

Q: What about the IC50 [7] of the same compound?
A: 47 µM

Q: What about the inhibition at 50 µM [8] of the same compound?
A: -27.1%

Q: What about the inhibition [9] of the same compound?
A: 11.6%

Q: What about the IC50 [10] of the same compound?
A: > 50 µM

Q: What about the CL/F [11] of the same compound?
A: 26 mL/min/kg

Q: What about the inhibition [12] of the same compound?
A: 4.3%

Q: What about the Activity [13] of the same compound?
A: 3.3 g/dL

Q: What about the inhibition [14] of the same compound?
A: 10.2%

Q: What about the inhibition at 2 µM [15] of the same compound?
A: 6.4%
